Calls of active or inactive are those of the source. No cut-off for these calls is given here.
Legend:
HepG2 [1] = test: Cytotoxicity against human HepG2 cells after 94 hrs by MTT assay; assay type: functional, cell-based; conditions: HepG2, 94 h
Method in brief: (§1)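 Cells seeded at 5 x 10^5 cells/200 µl/well in 96-well plates, grown in medium with 5% FCS. After 24 h, compounds added at 0–15 µM, with ethanol as vehicle control. Incubated 94 h, then medium replaced. MTT (5 mg/ml) added for 2-3 h at 37 °C and dissolved in DMSO. A620 read in triplicate wells. IC50 taken from the concentration giving 50% loss of viability.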

MDA-MB-361 [2] = test: Cytotoxicity against human MDA-MB-361 cells after 94 hrs by MTT assay; assay type: functional, cell-based; conditions: MDA-MB-361, 94 h; method in brief: as §1
SK-MEL-1 = test: Cytotoxicity against human SK-MEL-1 cells after 94 hrs by MTT assay; assay type: functional, cell-based; conditions: for IC50: SK-MEL-1, 94 h; method in brief: as §1
A549 = test: Cytotoxicity against human A549 cells after 94 hrs by MTT assay; assay type: functional, cell-based; conditions: for IC50: A549, 94 h; method in brief: as §1
HL-60 = test: Cytotoxicity against human HL60 cells after 94 hrs by MTT assay; assay type: functional, cell-based; conditions: for IC50: HL-60, 94 h; method in brief: as §1
HepG2 [3] = test: Modulation of lipid peroxidation in human HepG2 cells assessed as malondialdehyde production after 24 hrs by thiobarbituric acid assay; assay type: functional, cell-based
Method in brief: (§2)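 Cells exposed for 24 h to vehicle or to 25, 50 or 100 µM compound. Malondialdehyde measured spectrophotometrically by thiobarbituric acid assay and expressed as nmol MDA per 10^6 cells. Means ± SD of five experiments.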

HepG2 [4] = test: Induction of apoptosis in human HepG2 cells assessed as upregulation of cytochrome c expression at 15 uM after 24 hrs by Western blotting; assay type: functional
Method in brief: (§3)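 Cells (1 × 10^7/well) grown 24 h in serum-free medium at 37 °C, then treated 24 h, with ethanol as control. Harvested by trypsin and lysed in TNN buffer (50 mM Tris-HCl pH 7.4, NP-40, protease inhibitors). Cytosolic fraction taken from a 10,000 g spin. Protein measured by BCA and equal amounts run on 10% SDS-PAGE. Blotted to nitrocellulose, probed with monoclonal antibodies plus a β-actin reprobe, detected by ECL. Densitometry as mean of triplicates.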

HepG2 [5] = test: Induction of apoptosis in human HepG2 cells assessed as upregulation of caspase 3 expression at 15 uM after 24 hrs by Western blotting; assay type: functional, cell-based; method in brief: as §3
HFL1 = test: Cytotoxicity against human HFL1 cells after 94 hrs by MTT assay; assay type: cell-based; conditions: hfl1, 94 h; method in brief: as §1
MDA-MB-361 [6] = test: Modulation of lipid peroxidation in human MDA-MB-361 cells assessed as malondialdehyde production assessed per 10^6 cells at 25 to 100 uM after 24 hrs by thiobarbituric acid assay; assay type: functional; method in brief: as §2
MDA-MB-361 [7] = test: Induction of apoptosis in human MDA-MB-361 cells assessed as upregulation of cytochrome c expression at 15 uM after 24 hrs by Western blotting; assay type: functional; method in brief: as §3
MDA-MB-361 [8] = test: Induction of apoptosis in human MDA-MB-361 cells assessed as upregulation of caspase 3 expression at 15 uM after 24 hrs by Western blotting; assay type: functional; method in brief: as §3

Structure (SMILES)	IC50 (HepG2 [1]) [µM]	IC50 (MDA-MB-361 [2]) [µM]	growth inhibition (GI) (SK-MEL-1)	IC50 (A549) [µM]	IC50 (HL-60) [µM]	Activity (HepG2 [3])	Activity (HepG2 [4]) [%]	Activity (HepG2 [5])	IC50 (SK-MEL-1) [µM]	growth inhibition (GI) (A549)	growth inhibition (GI) (HL-60)	Activity (HFL1)	Activity (MDA-MB-361 [6]) [nmol]	Activity (MDA-MB-361 [7]) [%]	Activity (MDA-MB-361 [8]) [%]
CCCCC/C=C\C/C=C\C/C=C\C/C=C\CCCC(=O)Oc1c(C(C)C)cccc1C(C)C	3.1	7.21	Active	4.6	3.9	Dose-dependent effect	24.2	inactive							
CCCCC/C=C\C/C=C\CCCCCCCC(=O)Oc1ccc(C(C)C)cc1C(C)C	4.1	3.2							4.9	Active	Active	Non-toxic	0.25	35.2	32.6
CCCCC/C=C\C/C=C\C/C=C\C/C=C\CCCC(=O)Oc1ccc(C(C)C)cc1C(C)C	3.7	7.5	Active	5.3	4.4	Dose-dependent effect	24.7	inactive				Toxic			
CCCCC/C=C\C/C=C\CCCCCCCC(=O)Oc1c(C(C)C)cccc1C(C)C	3.3	2.76							4.1	Active	Active	Non-toxic	0.25	36.6	33.7
COc1cccc2c1C(=O)c1c(O)c3c(c(O)c1C2=O)C[C@@](O)(C(=O)CO)C[C@@H]3O[C@H]1C[C@H](N)[C@H](O)[C@H](C)O1 [DOXORUBICIN]	2.17	2.03		3.6	3.14				3.09			Non-toxic			

Source: ChEMBL document CHEMBL1828545, “Synthesis and characterization of novel PUFA esters exhibiting potential anticancer activities: an in vitro study” (Eur J Med Chem, 2011)
